Paper PMC4346016 (Drug Design, Development and Therapy, 2015)
Like-named read-outs stand apart in the source and are kept apart here. Values belong to the compound of their own block, whether it stands above or below them.

What was measured:
[1] = assay type: in vivo, human; settings: for half-life: t1/2β; for half-life / CL/F: mean ± SD; for half-life / Tmax / CL/F: n=22; for Tmax: median (min, max); for pharmacokinetic interaction with dapoxetine: single oral doses; for AUClast geometric mean ratio (90% CI): udenafil with dapoxetine combined therapy/udenafil monotherapy
Procedure, shortened: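 Crossover in healthy fasted men: single oral udenafil 200 mg alone or with dapoxetine 60 mg, with 240 mL water and a 1-week washout. Blood was taken 0.25–48 h postdose into EDTA and spun at 1,800 g, 4°C. Udenafil (5.0–2,000.0 ng/mL) and DA-8164 (0.25–100.00 ng/mL) were measured by UPLC-MS/MS. Non-compartmental AUC and CL/F were derived. Geometric mean ratios with 90% CI came from log-transformed mixed-model ANOVA.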

[2] = Tolerability / adverse drug reactions in healthy male subjects; assay type: in vivo, human; settings: for Abdominal discomfort: number of events / Abdominal discomfort: number of subjects / Adverse drug reactions, total: number of events / Decreased appetite: number of events / Decreased appetite: number of subjects / Diarrhea: number of events / Diarrhea: number of subjects / Dizziness: number of events / Dizziness: number of subjects / Headache: number of events / Headache: number of subjects / Insomnia: number of events / Insomnia: number of subjects / Nausea: number of events / Nausea: number of subjects / Ocular hyperemia: number of events / Ocular hyperemia: number of subjects / Somnolence: number of events / Somnolence: number of subjects / Suicidal ideation: number of events / Suicidal ideation: number of subjects / Vomiting: number of events / Vomiting: number of subjects / hyperhidrosis: number of events / hyperhidrosis: number of subjects / Adverse drug reactions, total: number of subjects: n=23 per treatment; for Adverse drug reactions, total: number of subjects / tolerability: udenafil 200 mg, dapoxetine 60 mg; for tolerability: alone or concomitantly, single oral doses
Procedure, shortened: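 Safety was monitored through each 48 h period and at follow-up 5–9 days after the last dose. Assessments were vital signs, 12-lead ECGs, hematology, blood chemistry, urinalysis, physical examinations and adverse-event monitoring. Each event was recorded with its symptoms/signs, duration, intensity, relation to study drug, action taken, outcome and seriousness. Counts are given as subjects and as events.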

[3] = assay type: in vivo, human; settings: two-compartment model, WinNonlin
[4] = cited from earlier work
[5] = rats; cited from earlier work
[6] = cited from earlier work; remark: listed apart in the source
[7] = cited from earlier work; remark: listed apart in the source
[8] = assay type: in vivo, human; settings: for AUClast geometric mean ratio (90% CI): dapoxetine with udenafil combined therapy/dapoxetine monotherapy; for half-life: t1/2β
Procedure, shortened: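 Six-sequence, three-period crossover in healthy men aged 20–45, fasted, with a 7-day washout. Single oral doses of dapoxetine 60 mg alone or with udenafil 200 mg. EDTA plasma was sampled from predose to 48 h. Parent and desmethyl metabolite were measured by UPLC-MS/MS with deuterated internal standards. Non-compartmental analysis: AUClast by trapezoidal rule, AUC0~∞ = AUClast + Clast/λz, CL/F = dose/AUC0~∞. Ratios from log-transformed mixed-model ANOVA with 90% CI.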

[9] = cited from earlier work; remark: listed apart in the source
[10] = integrated analysis of five trials, 6,081 patients; cited from earlier work
[11] = cited from earlier work; remark: listed apart in the source
[12] = combined therapy/udenafil monotherapy
[13] = male, human, plasma, oral, 200 mg
[14] = male, human, plasma, oral, 200 mg, udenafil 200 mg alone
[15] = male, human, plasma, oral, udenafil 200 mg + dapoxetine 60 mg
[16] = udenafil 200 mg + dapoxetine 60 mg
[17] = combined therapy/dapoxetine monotherapy
[18] = male, human, plasma, oral, 60 mg

AUC0~∞ geometric mean ratio (90% CI) [1, 12]: 0.923 (0.867–0.983)
CL/F geometric mean ratio (90% CI) [1, 12]: 1.084 (1.017–1.154)
Cmax geometric mean ratio (90% CI) [1, 12]: 0.864 (0.789–0.947)
t1/2β geometric mean ratio (90% CI) [1, 12]: 0.984 (0.948–1.022)
Cmax geometric mean ratio (90% CI) ([1]; combined therapy/udenafil monotherapy, listed as udenafil): 0.864
AUC(0-inf) [1, 13]: 4930 ng·h/mL
Cmax [1, 13]: 693 ± 206 ng/mL
half-life [1, 14]: 11 ± 1.64 h
Tmax [1, 14]: 1 h
half-life [1, 15]: 10.8 ± 1.27 h
Tmax [1, 15]: 2 h
AUC(0-t) ([1]; male, human, plasma, po, 200 mg): 4730 ng·h/mL
CL/F [1, 16]: 47.31 ± 14.07 L/h
CL/F ([1]; udenafil 200 mg alone): 43.69 ± 12.21 L/h
AUClast geometric mean ratio (90% CI) [1]: 0.923 (0.863–0.987)
AUClast geometric mean ratio (90% CI) ([1]; listed as udenafil): 0.923
absorption rate constant (ka) ([3]; combined therapy with dapoxetine): 0.50 ± 0.17 h⁻¹
absorption rate constant (ka) ([3]; monotherapy): 0.84 ± 0.29 h⁻¹
SMILES: CCCOc1ccc(S(=O)(=O)NCCC2CCCN2C)cc1-c1nc2c(CCC)nn(C)c2c(=O)[nH]1 (centres unmarked) [Udenafil]
pharmacokinetic interaction with dapoxetine [1, 16]: no clinically significant pharmacokinetic interactions
pharmacokinetic interaction with dapoxetine ([1]; udenafil 200 mg + dapoxetine 60 mg, listed as udenafil): no significant pharmacokinetic interactions
Abdominal discomfort: number of events [2]: 0 (0)
Abdominal discomfort: number of subjects [2]: 0 (0)
Adverse drug reactions, total: number of events [2]: 4
Decreased appetite: number of events [2]: 1 (1)
Decreased appetite: number of subjects [2]: 1 (1)
Diarrhea: number of events [2]: 0 (0)
Diarrhea: number of subjects [2]: 0 (0)
Dizziness: number of events [2]: 1 (1)
Dizziness: number of subjects [2]: 1 (1)
Headache: number of events [2]: 0 (0)
Headache: number of subjects [2]: 0 (0)
Insomnia: number of events [2]: 1 (1)
Insomnia: number of subjects [2]: 1 (1)
Nausea: number of events [2]: 0 (0)
Nausea: number of subjects [2]: 0 (0)
Ocular hyperemia: number of events [2]: 1 (1)
Ocular hyperemia: number of subjects [2]: 1 (1)
Somnolence: number of events [2]: 0 (0)
Somnolence: number of subjects [2]: 0 (0)
Suicidal ideation: number of events [2]: 0 (0)
Suicidal ideation: number of subjects [2]: 0 (0)
Vomiting: number of events [2]: 0 (0)
Vomiting: number of subjects [2]: 0 (0)
hyperhidrosis: number of events [2]: 0 (0)
hyperhidrosis: number of subjects [2]: 0 (0)
Adverse drug reactions, total: number of subjects [2]: 3
tolerability [2]: well tolerated
terminal half-life (t1/2β) ([4]; oral): 7.3 to 12.1 h
time to reach peak concentration (tmax) ([4]; oral): 0.8 to 1.3 h
ka ([4]; previously reported): 0.70 ± 0.26 h⁻¹
absolute oral bioavailability [5]: 38.0%–55.6
increase of mean AUClast on co-administration of ketoconazole [6]: 3.2 fold
increase of mean Cmax on co-administration of ketoconazole [6]: 1.9 fold
metabolic AUC ratio ([6]; udenafil administered alone): 1.71
metabolic AUC ratio ([6]; udenafil in combination with ketoconazole): 0.19

SMILES: CN1CC(=O)N2[C@H](c3ccc4c(c3)OCO4)c3[nH]c4ccccc4c3C[C@@H]2C1=O [tadalafil]
pharmacokinetic interaction with dapoxetine [7]: no clinically significant pharmacokinetic interactions

AUC0~∞ geometric mean ratio (90% CI) [8, 17]: 1.117 (1.048–1.191)
CL/F geometric mean ratio (90% CI) [8, 17]: 0.895 (0.840–0.954)
Cmax geometric mean ratio (90% CI) [8, 17]: 0.837 (0.758–0.925)
t1/2β geometric mean ratio (90% CI) [8, 17]: 0.947 (0.873–1.028)
Cmax geometric mean ratio (90% CI) ([8]; combined therapy/dapoxetine monotherapy, listed as dapoxetine): 0.837
CL/F ([8]; dapoxetine 60 mg + udenafil 200 mg, mean ± SD, n=20): 26.59 ± 9.22 L/h
CL/F ([8]; dapoxetine 60 mg alone, mean ± SD, n=20): 30.41 ± 11.99 L/h
Tmax ([8]; dapoxetine 60 mg alone, median (min, max), n=20): 1.00 (0.50, 2.00) h
AUClast geometric mean ratio (90% CI) [8]: 1.125 (1.044–1.213)
AUClast geometric mean ratio (90% CI) ([8]; listed as dapoxetine): 1.125
AUC(0-inf) [8, 18]: 2360 ng·h/mL
Cmax [8, 18]: 437 ± 143 ng/mL
Tmax [8, 18]: 1 h
half-life ([8]; male, human, plasma, oral, 60 mg, dapoxetine 60 mg alone, mean ± SD, n=20): 16.2 ± 6.72 h
half-life ([8]; male, human, plasma, oral, span over dapoxetine alone and with udenafil): 15.3 to 16.2 h
AUC(0-t) ([8]; male, human, plasma, po, 60 mg): 2100 ng·h/mL
SMILES: CN(C)[C@@H](CCOc1cccc2ccccc12)c1ccccc1 [Dapoxetine]
Abdominal discomfort: number of events [2]: 1 (1)
Abdominal discomfort: number of subjects [2]: 1 (1)
Adverse drug reactions, total: number of events [2]: 24
Decreased appetite: number of events [2]: 0 (0)
Decreased appetite: number of subjects [2]: 0 (0)
Diarrhea: number of events [2]: 2 (2)
Diarrhea: number of subjects [2]: 2 (2)
Dizziness: number of events [2]: 5 (5)
Dizziness: number of subjects [2]: 5 (5)
Headache: number of events [2]: 2 (2)
Headache: number of subjects [2]: 2 (2)
Insomnia: number of events [2]: 0 (0)
Insomnia: number of subjects [2]: 0 (0)
Nausea: number of events [2]: 11 (11)
Nausea: number of subjects [2]: 11 (11)
Ocular hyperemia: number of events [2]: 0 (0)
Ocular hyperemia: number of subjects [2]: 0 (0)
Somnolence: number of events [2]: 1 (1)
Somnolence: number of subjects [2]: 1 (1)
Suicidal ideation: number of events [2]: 0 (0)
Suicidal ideation: number of subjects [2]: 0 (0)
Vomiting: number of events [2]: 2 (2)
Vomiting: number of subjects [2]: 2 (2)
hyperhidrosis: number of events [2]: 0 (0)
hyperhidrosis: number of subjects [2]: 0 (0)
Adverse drug reactions, total: number of subjects [2]: 12
tolerability [2]: well tolerated
initial half-life ([9]; biphasic elimination): approximately 1.4 hours
plasma concentration as share of peak concentration ([9]; by 24 hours after drug administration): approximately 5%
Tmax [9]: 1.0 to 1.3 h
PE profile measures compared with placebo [10]: improved significantly
increase in AUC of active moiety with ketoconazole [11]: 88%
increase in Cmax of active moiety with ketoconazole [11]: 23%
increase in parent drug AUC with ketoconazole [11]: 99%
increase in parent drug Cmax with ketoconazole [11]: 35%
